Measles CPE = protection of cells from measles virus | Measles virus-infected cells, CPE protection, absorbance | protection (pct of control), % at 4 µM | 140,000 compounds, 1.5% hits; in the data active = protection mostly above about 24%, no sharp cut-off; inactive = mostly below about 26%
Rad51 HR inh = blocks human Rad51 in homologous recombination. 200,000 compounds, 0.085% hits. hRad51 DNA strand exchange, fluorescence dequenching. AID 1385. inhibition, % at 10 µM;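 active = inhibition above 40% at the single screening dose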
Target sequence (Q06609 whole entry, looked up): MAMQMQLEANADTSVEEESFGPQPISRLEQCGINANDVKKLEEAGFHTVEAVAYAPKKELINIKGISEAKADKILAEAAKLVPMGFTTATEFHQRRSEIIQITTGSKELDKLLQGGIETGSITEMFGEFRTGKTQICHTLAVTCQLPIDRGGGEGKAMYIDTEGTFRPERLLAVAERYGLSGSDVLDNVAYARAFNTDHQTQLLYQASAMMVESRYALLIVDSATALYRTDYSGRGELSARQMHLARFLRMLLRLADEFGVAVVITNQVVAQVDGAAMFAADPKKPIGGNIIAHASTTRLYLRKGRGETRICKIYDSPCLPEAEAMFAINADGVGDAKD
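material = hRad51 filaments on single-stranded DNA | reagent = Donor/quencher-labelled 47-bp dsDNA substrate | compound = 10 µM final, single point | schedule = strand-exchange reaction 15 min at room temperature | measured by = fluorescein emission 520 nm, excitation 485 nm | read-out basis = % inhibition versus plate control and blank means | benchmarks = plate controls and plate blanks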
Yeast life ext = extends the lifespan of yeast | S. cerevisiae growth with nicotinamide, OD615; deaD strain in restrictive glucose medium | inhibition of the nicotinamide effect, % at 10 µM | 130,000 compounds, 0.68% hits | AID 775;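 active = inhibition above a set limit, placed 3 SD over the median of all compounds, cut at about 26% in these data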
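Buffer or medium: CSMM-D glucose medium, restrictive; test system: modified budding yeast, DeaD strain; compound: single dose 10 µM compound, 0.25% DMSO; schedule: culture preincubation 4 h, compound exposure 48 h, both 30 °C; detection: optical density (absorbance) at 615 nm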
Efa HMGR inh = inhibitors of class II HMG-CoA reductase from Enterococcus faecalis; purified E. faecalis HMGR, NADPH absorbance 340 nm kinetic; inhibition, % at 10 µM; 190,000 compounds, 0.41% hits; AID 1066;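 active = inhibition above a set limit, the median over all tested compounds plus 3 SD, cut at about 9.5% in these data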;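 also: enzyme runs in reverse so mevalonate oxidation gives rising NADPH absorbance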
Yeast growth inh = yeast BB579 growth reduction in restrictive medium; S. cerevisiae BB579 growth, OD615, 48 h; inhibition, % at 10 µM; 140,000 compounds, 0.51% hits; AID 804;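 active = inhibition above a set limit, 3 SD over the mean compound inhibition, cut at about 44% in these data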
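System: Saccharomyces cerevisiae DeaD strain BB579, replicative lifespan model yeast. Buffer or medium: restrictive glucose-based CSMM-D medium. Doses: one dose, 10 µM compound with 0.25% DMSO. Timing: 4 h preincubation and 48 h exposure at 30 °C. Detection: turbidity as optical density at 615 nm. Benchmarks: amphotericin B 10 µg/mL, positive.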
Arbovirus inh = arbovirus infection inhibition | arbovirus infection cell-based antiviral screen | inhibition, % at 10 µM | 200,000 compounds, 0.37% hits; in the data active = inhibition above about 30%
Numbers stand for hits; . = inactive; / = no result shown. Only some compounds are listed: those with a hit (about 2.4% of all), similar ones and a draw of the others.

SMILES	Measles CPE	Rad51 HR inh	Yeast life ext	Efa HMGR inh	Yeast growth inh	Arbovirus inh
CCOC(=O)c1c(NC(=O)CSc2ncn[nH]2)sc(C)c1C	.	.	.	.	.	45
CN1CCN(C(=O)c2ccc(S(=O)(=O)c3ccc(Br)cc3)cc2)CC1	.	55	.	.	.	.
O=C(c1coc(=O)c(Br)c1)N1CCCc2ccccc21	.	.	.	.	.	31.9
Cc1csc2nc(CSc3ccc(Cl)cc3)cn12	.	.	.	.	.	.
CCN(CCCNC(=O)C1CCCN(S(=O)(=O)c2cnc[nH]2)C1)c1ccccc1 (configuration not stated)	.	.	.	.	.	.
CC1(C)OC2OC(C(=O)N/N=C/c3cc(Br)ccc3O)C3OC(C)(C)OC3C2O1 (configuration not stated)	.	.	.	.	.	.
Cc1ccc(CNC(=O)CCC(=O)c2cccs2)cc1	60	.	.	.	.	.
CCSc1nc2c(c(=O)n1CC)SC(C)C2 (configuration not stated)	.	.	.	.	.	.
CC1(C)CC(=O)C=C(c2ccc3[nH]ccc3c2)C1	/	.	/	/	/	/
Cc1ccc(/C=[N+](\[O-])c2ccc(N(C)C)cc2)c2nsnc12	/	/	/	.	/	.
COc1cc(C2NC(=S)NC(O)(C(F)(F)F)C2C(=O)c2cccs2)cc(OC)c1O (configuration not stated)	32	/	.	.	.	.
CC(C)(C)OC(=O)N1CCC(c2c(C(=O)O)cnn2-c2ccccc2)CC1	32	.	.	.	.	.
Cc1ccc2nc(-c3sc4nc(C)ccc4c3N)[nH]c2c1	.	.	/	26.4	.	.
C=CCc1cccc2cc(C(=O)Nc3ccccc3C(=O)O)c(=O)oc12	/	/	/	.	/	32.4
CCC(C)NC(=O)CNC(=S)N(Cc1ccccc1F)C1CCCCC1 (configuration not stated)	/	.	/	.	/	.
CSC1=NSC2=NC(=O)/C(=C/c3coc4ccc(O)cc4c3=O)C(=N)N12	.	.	.	.	.	.
O=C(CCn1c(=O)oc2ccccc21)Nc1nc2ccccc2s1	40.2	.	.	.	.	.
CC(NC(=O)OCc1ccccc1)C(=O)Oc1cc2oc(=O)cc(-c3ccccc3)c2cc1Cl (configuration not stated)	28.9	.	.	.	.	.
Cn1c(=O)n(C/C=C/c2ccccc2)c(=O)c2c1nc1n2CCCN1Cc1ccccc1	.	.	.	.	.	.
O=c1c2ccccc2nnn1Cc1ccc2ccccc2c1	/	.	/	.	/	.
CCCCc1n(CC(=O)c2ccc(Cl)cc2)c2ccccc2[n+]1C	/	.	/	.	/	.
O=C1CN(c2nc(-c3ccccc3)c3cc(Cl)ccc3n2)c2ccccc2N1	40	.	.	.	.	.
Cc1nn(Cc2nnc(SCC(=O)Nc3ccc(Cl)cc3)n2C)c(C)c1[N+](=O)[O-]	/	.	/	/	/	/
C=CCn1c(C)cc(C(=O)COC(=O)/C=C/c2cccc(OC)c2)c1C	/	.	/	.	/	.
COc1ccc(OC)c(/C=C(\NC(=O)c2ccccc2)C(=O)N/N=C/c2ccc(C)s2)c1	35	.	.	.	.	.
SMILES	Measles CPE	Rad51 HR inh	Yeast life ext	Efa HMGR inh	Yeast growth inh	Arbovirus inh
COC(=O)c1sc(NC(C)=O)c(C(=O)OC)c1C	.	.	.	.	.	.
O=C(O)CCS(=O)(=O)c1nc(-c2cccs2)cc(C(F)(F)F)n1	.	/	.	.	.	.
O=C(O)c1cc(N/N=C2/CC(c3ccccc3)Oc3ccccc32)ccc1Cl (configuration not stated)	.	.	.	.	.	32
CN(C)c1[nH]c(=O)c(C#N)c2c1CCN2Cc1ccccc1	.	.	.	.	.	.
C/C(=N\NC(=O)CC1N=C(Cc2ccccc2)NNC1=O)c1ccc(C)cc1 (configuration not stated)	.	.	.	.	.	.
O=C(O)c1cn(Cc2ccccc2Cl)c2ccc(S(=O)(=O)N3CCOCC3)cc2c1=O	/	.	/	.	/	.
COc1ccc(CCNC(=O)C2CCN(Cc3nc(-c4ccccc4F)oc3C)CC2)cc1OC	.	.	.	.	.	.
CCOC(=O)C1C(c2cc(OC)c(O)c(OC)c2)NC(=S)NC1(O)C(F)(F)F (configuration not stated)	36	.	.	.	.	.
COc1ccc(CSc2nnc(Cc3sc(-c4ccccc4)nc3-c3ccccc3)o2)cc1	.	.	.	.	.	.
O=C(Cc1ccc(F)cc1)Nc1ccc(F)c([N+](=O)[O-])c1	72	.	.	.	.	.
CC(C)(C)C1=CC(=Nc2ccccc2N)C=C(C(C)(C)C)C1=O	.	.	.	.	.	.
CC(OC(=O)CCCc1nc2ccccc2s1)C(N)=O (configuration not stated)	29	.	.	.	.	.
CC(C)CNC(=O)c1cccc(NC(=O)c2ccco2)c1	21.9	.	.	.	.	.
COc1ccc2occ(NC(C)=O)c2c1	42	.	.	.	.	.
CCN(Cc1ccncc1)C(=O)c1ccc2c(c1)S(=O)(=O)c1ccccc1C2=O	/	.	/	.	/	.
Oc1ccc(-c2csc(-c3cccnc3)n2)cc1O	/	.	/	/	/	/
COc1cc(/C=C/C(=O)NC(C)(C)C)ccc1OCc1ccccc1	27	.	.	.	.	.
CCn1cnc2cc(NCc3ccc(OC)cc3)ccc21	.	.	.	.	.	.
CC(=O)c1c(C)n(C)c2ccc(O)cc12	39	.	.	.	.	.
CC(=O)/C(=N/Nc1cccc(Cl)c1)Sc1nnc(C(O)c2ccccc2)n1-c1ccccc1 (configuration not stated)	.	.	.	.	.	47
CC(C)NC(=S)NCc1cccnc1	50.7	.	.	.	.	.
CCOC(=O)CCNC(=O)Nc1ccc2nc(C)n(Cc3ccc(Cl)cc3)c(=O)c2c1	38.3	.	.	.	.	.
OCCN1CCN(c2nc(-c3ccccc3)c3cc(Cl)ccc3n2)CC1	63	.	.	.	.	.
Cc1sc(NC(=O)c2ccco2)c(CN2CCN(Cc3ccccc3)CC2)c1C	/	.	/	.	/	.
O=C(Nc1ccc(S(=O)(=O)Nc2ccccc2)cc1)C1COc2ccccc2O1 (configuration not stated)	.	.	/	15	.	.
SMILES	Measles CPE	Rad51 HR inh	Yeast life ext	Efa HMGR inh	Yeast growth inh	Arbovirus inh
COc1ccc(C2=Nn3c(nnc3-c3ccncc3)SC2)cc1OC	.	.	.	.	.	49
CN(C)c1ccc(/C=C/C=N/Nc2nc(N3CCOCC3)nc(N3CCOCC3)n2)cc1	/	.	/	.	/	.
Cc1cc2nc3c(nc2cc1C)C(O)=C3O	/	.	/	/	/	/
Cc1ccc(C(=O)Nc2cc(Cl)ccc2OC(=O)c2ccc(C)cc2)cc1	.	/	.	.	.	.
CCOC(=O)CC(NC(=O)c1cccc2c1C(=O)N(Cc1cccnc1)C2)c1ccc(OCC)c(OC)c1 (configuration not stated)	/	.	/	.	/	.
Clc1ccc(Oc2cnc3ccccc3n2)cc1	.	.	.	.	.	.
